Laboratory results taken from ChEMBL document CHEMBL2311271 (Eur J Med Chem, 2013).

Key:
[1] = system: Lewis lung carcinoma cell line; test: Antitumor activity against mouse LLC cells xenografted in mouse assessed as tumor inhibition at 7.5 mg/kg, ip qd for 7 days measured every 3 days for 21 days; format: functional; settings: route intraperitoneal
In short: (§1)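 Tumour cells passaged in mice for 7 days, then harvested. Viable cells (2 × 10⁶/mouse) injected s.c. into the armpit. Starting 24 h later, compound given i.p. once daily for 7 days, 10 female mice per group. Mice killed on day 21 after inoculation and tumours excised and weighed. Inhibition = (C − T)/C × 100, using mean tumour weights of treated (T) and negative control (C) groups.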

[2] = system: Mus musculus; test: Neurotoxicity in ip dosed C57BL/6 mouse assessed as tremble, twitch, jumping and supination response; format: toxicity, organism-based; settings: in vivo
In short: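 C57BL/6 mice (9–12 weeks, 18–22 g), fasted overnight with water, dosed i.p. with 1.0–500 mg/kg in 0.5% CMC-Na; 10 per group (5 male, 5 female). Watched continuously 2 h for tremor, twitch, jumping, supination and other behavior, then intermittently to 24 h and occasionally to 14 days; killed day 14, with heart, liver and kidneys inspected.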

[3] = Antitumor activity against mouse Sarcoma 180 cells xenografted in mouse assessed as tumor inhibition at 7.5 mg/kg, ip qd for 7 days measured every 3 days for 21 days; format: functional; settings: Sarcoma-180, ip, route intraperitoneal; in short: as §1
[4] = system: KB; test: Cytotoxicity against human KB cells by MTT assay; format: functional, cell-based
In short: (§2)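 Cells grown in RPMI-1640 with 10% fetal calf serum plus penicillin and streptomycin, 37 °C, 5% CO₂. Compounds in DMSO, final ≤2% (v/v), tested in 96-well cultures with MTT staining. IC₅₀ = concentration cutting optical density 50% versus untreated cells; three replicate wells per point; mean of three independent determinations.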

[5] = system: 786-0; test: Cytotoxicity against human 786-0 cells by MTT assay; format: functional, cell-based; in short: as §2
[6] = system: BGC-823; test: Cytotoxicity against human BGC823 cells by MTT assay; format: functional, cell-based; in short: as §2
[7] = system: HepG2; test: Cytotoxicity against human HepG2 cells by MTT assay; format: functional, cell-based; in short: as §2
[8] = system: MCF7; test: Cytotoxicity against human MCF7 cells by MTT assay; format: functional, cell-based; in short: as §2
[9] = Acute toxicity in ip dosed C57BL/6 mouse measured up to 14 days; format: organism-based; settings: in vivo
In short: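 Healthy C57BL/6 mice (9–12 weeks, 18–22 g), fasted overnight, 10 per group (5 male, 5 female). Single i.p. dose, 1.0 to 500 mg/kg in 0.5% CMC-Na. Watched continuously for 2 h, intermittently over 24 h, then occasionally to day 14 for behaviour, deaths and delayed effects. Heart, liver and kidneys inspected at necropsy. LD50 derived graphically.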

[10] = system: SCaBER; test: Cytotoxicity against human SCaBER cells by MTT assay; format: functional, cell-based; in short: as §2
[11] = system: U-251; test: Cytotoxicity against human U251 cells by MTT assay; format: functional, cell-based; in short: as §2
[12] = system: Bel-7402; test: Cytotoxicity against human Bel7402 cells by MTT assay; format: functional, cell-based; in short: as §2
[13] = Cytotoxicity against human Blu-87 cells by MTT assay; format: functional, cell-based; in short: as §2
[14] = system: HT-29; test: Cytotoxicity against human HT-29 cells by MTT assay; format: functional, cell-based; in short: as §2
[15] = Antitumor activity against mouse Sarcoma 180 cells xenografted in mouse assessed as tumor inhibition at 40 mg/kg, ip qd for 7 days measured every 3 days for 21 days; format: functional; settings: Sarcoma-180, ip, route intraperitoneal
[16] = system: 769-P; test: Cytotoxicity against human 769-P cells by MTT assay; format: functional, cell-based; in short: as §2
[17] = system: HeLa; test: Cytotoxicity against human HeLa cells by MTT assay; format: functional, cell-based; in short: as §2
[18] = system: A-375; test: Cytotoxicity against human A375 cells by MTT assay; format: functional, cell-based; in short: as §2
[19] = system: Lewis lung carcinoma cell line; test: Antitumor activity against mouse LLC cells xenografted in mouse assessed as tumor inhibition at 40 mg/kg, ip qd for 7 days measured every 3 days for 21 days; format: functional; settings: route intraperitoneal
[20] = system: A549; test: Cytotoxicity against human A549 cells by MTT assay; format: functional, cell-based; in short: as §2
[21] = system: Lewis lung carcinoma cell line; test: Antitumor activity against mouse LLC cells xenografted in mouse assessed as tumor inhibition at 1.2 mg/kg, ip qd for 7 days measured every 3 days for 21 days; format: functional; settings: route intraperitoneal
[22] = Antitumor activity against mouse Sarcoma 180 cells xenografted in mouse assessed as tumor inhibition at 1.2 mg/kg, ip qd for 7 days measured every 3 days for 21 days; format: functional; settings: Sarcoma-180, ip, route intraperitoneal
[23] = system: OS-RC-2; test: Cytotoxicity against human OS-RC2 cells by MTT assay; format: functional, cell-based; in short: as §2
[24] = system: CWR22R; test: Cytotoxicity against human 22Rv1 cells by MTT assay; format: functional, cell-based; in short: as §2
[25] = system: Lewis lung carcinoma cell line; test: Antitumor activity against mouse LLC cells xenografted in mouse assessed as tumor inhibition at 2.5 mg/kg, ip qd for 7 days measured every 3 days for 21 days; format: functional; settings: route intraperitoneal
[26] = Antitumor activity against mouse Sarcoma 180 cells xenografted in mouse assessed as tumor inhibition at 2.5 mg/kg, ip qd for 7 days measured every 3 days for 21 days; format: functional; settings: Sarcoma-180, ip, route intraperitoneal
[27] = Antitumor activity against mouse Sarcoma 180 cells xenografted in mouse assessed as tumor inhibition at 0.63 mg/kg, ip qd for 7 days measured every 3 days for 21 days; format: functional; settings: Sarcoma-180, ip, route intraperitoneal
[28] = system: Lewis lung carcinoma cell line; test: Antitumor activity against mouse LLC cells xenografted in mouse assessed as tumor inhibition at 0.63 mg/kg, ip qd for 7 days measured every 3 days for 21 days; format: functional; settings: route intraperitoneal
[29] = Antitumor activity against mouse Sarcoma 180 cells xenografted in mouse assessed as tumor inhibition at 30 mg/kg, ip qd for 7 days measured every 3 days for 21 days; settings: Sarcoma-180, ip, read-out: INH
[30] = system: Lewis lung carcinoma cell line; test: Antitumor activity against mouse LLC cells xenografted in mouse assessed as tumor inhibition at 30 mg/kg, ip qd for 7 days measured every 3 days for 21 days; settings: read-out: INH

Structure (SMILES) | Activity [2] | IC50 [4] [µM] | IC50 [5] [µM] | IC50 [6] [µM] | IC50 [7] [µM] | IC50 [8] [µM] | LD50 at 336 h [9] [mg/kg] | IC50 [10] [µM] | IC50 [11] [µM] | IC50 [12] [µM] | IC50 [13] [µM] | IC50 [14] [µM] | IC50 [16] [µM] | IC50 [17] [µM] | IC50 [18] [µM] | IC50 [20] [µM] | IC50 [23] [µM] | IC50 [24] [µM] | further results
COc1ccc2c(c1)[nH]c1c(C)nccc12 [HARMINE] | Toxic |  |  |  |  |  |  |  |  |  |  |  |  |  |  |  |  |  | inhibition in vivo at 7.5 mg/kg [1]: 33.7%; inhibition in vivo at 7.5 mg/kg [3]: 30.8%
CCn1c2cc(OCCCc3ccccc3)ccc2c2ccnc(C)c21 | Non-toxic | 22.6 | 13.2 | 11.9 | 11.4 | > 100 | 200 | 6.5 | 28 | 13.5 | 16.7 | 11.8 | 22.6 | 30.2 | 19.7 | 22.6 |  |  | inhibition in vivo at 40 mg/kg [15]: 26%; inhibition in vivo at 40 mg/kg [19]: 21.7%
CCC(CC)Oc1ccc2c3cc[n+](Cc4ccccc4)c(C)c3n(CCCc3ccccc3)c2c1.[Br-] | Non-toxic | < 1.5 | < 1.5 | 2.5 | 3.1 | 1.8 | 6.25 | 4.4 | 2.1 | 0.81 | 2.1 | 2 | < 1.5 | 1.5 | < 1.5 | 2 | 2.5 | < 1.5 | inhibition in vivo at 1.2 mg/kg [21]: 28%; inhibition in vivo at 1.2 mg/kg [22]: 41.5%
CCn1c2cc(OCC(C)C)ccc2c2ccnc(C)c21 | Non-toxic | 20.3 | 24.3 | 29.8 | 20.8 | 13.2 | 200 | 16.4 | 44.6 | 21.9 | 14.2 | 16.9 | 27 | 23.3 |  | 30.3 | 32 |  | inhibition in vivo at 40 mg/kg [15]: 27.8%; inhibition in vivo at 40 mg/kg [19]: 20.8%
CCn1c2cc(OCC(C)C)ccc2c2cc[n+](Cc3ccccc3)c(C)c21.[Br-] | Non-toxic | < 1.7 | 8.5 | 10.6 | 9.6 | 11.1 | 12.5 | 34.1 | 17.3 | 3.2 | 25.9 | 4 | 5.2 | 4.9 | 7.8 | 11.6 | 10.6 |  | inhibition in vivo at 2.5 mg/kg [25]: 30%; inhibition in vivo at 2.5 mg/kg [26]: 44.2%
CCn1c2cc(OCc3c(F)c(F)c(F)c(F)c3F)ccc2c2cc[n+](Cc3ccccc3)c(C)c21.[Br-] | Non-toxic | 13.8 | 2.9 |  |  |  | 12.5 | 6.8 | 6.6 |  | 17.7 | 1.6 | 13 |  | 3.8 | 1.8 | 1.8 | < 1.4 | inhibition in vivo at 2.5 mg/kg [25]: 23.7%; inhibition in vivo at 2.5 mg/kg [26]: 36.9%
Cc1c2c(cc[n+]1Cc1ccccc1)c1ccc(OCCCc3ccccc3)cc1n2CCCc1ccccc1.[Br-] | Non-toxic | < 1.5 | 2.2 | 2.5 | 3.8 | 6.6 | 3.75 | 7.7 | 0.74 | 2 | 1.5 | 2 | 2.9 | 3.1 | < 1.5 | 3.3 | 3.1 | 2.3 | inhibition in vivo at 0.63 mg/kg [27]: 46.1%; inhibition in vivo at 0.63 mg/kg [28]: 33.7%
O=P1(N(CCCl)CCCl)NCCCO1 (stereo not drawn) [CYCLOPHOSPHAMIDE ANHYDROUS] | Non-toxic |  |  |  |  |  |  |  |  |  |  |  |  |  |  |  |  |  | inhibition in vivo at 30 mg/kg [29]: 88.7%; inhibition in vivo at 30 mg/kg [30]: 85.6%
CCCCOc1ccc2c3cc[n+](Cc4ccccc4)c(C)c3n(CCCc3ccccc3)c2c1 |  | < 1.5 | 2.6 | 4.1 | 4.1 | 3.8 |  | 4.7 | 3.7 | 2.5 | 4.4 | 3.4 | 2.9 | 3.9 | 1.5 | < 1.5 | 6.8 | 3.4 | 
Cc1c2c(cc[n+]1Cc1ccccc1)c1ccc(OCCCc3ccccc3)cc1n2CC(C)C |  | < 1.5 | 2.3 | 2.5 | 4 | 9.2 |  | 3.6 | 2.5 | 1.3 | 3.8 | 4.9 | 3.7 | 1.4 | < 1.5 | < 1.5 | 3.5 | 2.8 | 
